Test results reported in ChEMBL document CHEMBL2021854, “2-Aminopyrimidine based 4-aminoquinoline anti-plasmodial agents. Synthesis, biological activity, structure-activity relationship and mode of action studies” (Eur J Med Chem, 2012).

System: Feline infectious peritonitis virus
Assay: Antiviral activity against FIPV infected in cat CRFK cells assessed as inhibition of virus-induced cytopathic effect after 4 days by colorimetric formazan-based MTS assay
Format: functional, cell-based
Conditions: Alphacoronavirus 1, CRFK, 96 h

Row | Compound | EC50
1 | Nc1nc(O)c2ncn(COC(CO)CO)c2n1 [GANCICLOVIR] | > 100 µM

System: Vesicular stomatitis virus
Assay: Antiviral activity against Vesicular stomatitis virus infected in HEL cells assessed as inhibition of virus-induced cytopathogenicity after 4 days
Format: functional, organism-based
Conditions: 96 h
Method in brief: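 Confluent HEL or HeLa monolayers infected with 100 CCID50 of virus in the presence of varying compound concentrations.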

Row | Compound | EC50
2 | Nc1nc(O)c2ncn(COC(CO)CO)c2n1 [GANCICLOVIR] | > 100 µM

System: HeLa
Assay: Cytotoxicity against human HeLa cells assessed as cell viability by colorimetric formazan-based MTS assay
Conditions: not given

Row | Compound | CC50
3 | Nc1nc(O)c2ncn(COC(CO)CO)c2n1 [GANCICLOVIR] | 222 µM

System: Felid alphaherpesvirus 1
Assay: Antiviral activity against Feline herpesvirus infected in cat CRFK cells assessed as inhibition of virus-induced cytopathic effect after 4 days by colorimetric formazan-based MTS assay
Format: functional, organism-based
Conditions: Felid alphaherpesvirus 1, CRFK, 96 h

Row | Compound | EC50
4 | Nc1nc(O)c2ncn(COC(CO)CO)c2n1 [GANCICLOVIR] | 4.1 µM

System: not listed separately
Assay: Cytotoxicity against cat CRFK cells assessed as cell viability by colorimetric formazan-based MTS assay
Set-up: species or system Felis catus
Conditions: CRFK cells

Row | Compound | CC50
5 | Nc1nc(O)c2ncn(COC(CO)CO)c2n1 [GANCICLOVIR] | > 100 µM

System: not listed separately
Assay: Cytotoxicity against human HEL cells assessed as minimum compound concentration required to causes microscopically detectable alteration of normal cell morphology
Format: cell-based
Conditions: not given
Method in brief: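 Confluent, non-proliferating cell cultures were exposed to the compounds. The endpoint was the minimum concentration producing a microscopically detectable alteration of normal cell morphology.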

Row | Compound | MCC
6 | Nc1nc(O)c2ncn(COC(CO)CO)c2n1 [GANCICLOVIR] | > 100 µM
